What was measured:
Plasmodium berghei [1] = assay: Antimalarial activity against Plasmodium berghei ANKA infected in NMRI mice (Mus musculus) assessed as reduction in parasitemia at 100 mg/kg, perorally administered as single dose measured on day 3 postinfection; assay type: functional; parameters: scale not given: the % may be the effect or the level left; settings: route oral
Outline: (§1)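 P. berghei ANKA given intravenously to groups of 5 female NMRI mice (20–22 g): 0.2 ml of 1 × 10^8 parasitized erythrocytes/ml from a donor mouse. Oral dosing in 0.5% carboxymethyl cellulose. Parasitemia counted by microscopy. Activity is the control-minus-treated parasitemia difference, expressed as percent of untreated controls.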

Mus musculus [2] = assay: Toxicity in NMRI mice (Mus musculus) infected with Plasmodium berghei ANKA at 100 mg/kg, perorally administered as single dose measured up to 30 days postinfection; assay type: organism-based; parameters: dose 100 mg/kg, route oral; settings: in vivo, po, 720 h
Plasmodium berghei [3] = assay: Antimalarial activity against Plasmodium berghei ANKA infected in NMRI mice (Mus musculus) assessed as reduction in parasitemia at 3 times 30 mg/kg, perorally measured on day 3 postinfection; assay type: functional; parameters: scale not given: the % may be the effect or the level left; settings: route oral; outline: as §1
Plasmodium berghei [4] = assay: Antimalarial activity against Plasmodium berghei ANKA infected in NMRI mice (Mus musculus) assessed as cure rate at 3 times 30 mg/kg, perorally measured […]; assay type: functional; settings: route oral
Outline: (§2)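 Female NMRI mice (20–22 g), 5 per group, infected intravenously with 0.2 ml of 1 × 10^8 parasitized erythrocytes/ml from a fresh donor mouse. Compound suspended in 0.5% carboxymethyl cellulose and given orally. Survival followed to day 30 post-infection; an animal was scored cured if it survived to day 30 without parasites.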

Mus musculus [5] = assay: Toxicity in NMRI mice (Mus musculus) infected with Plasmodium berghei ANKA at 3 times 30 mg/kg, perorally measured up to 30 days postinfection; assay type: organism-based; parameters: dose 30 mg/kg, route oral; settings: in vivo, po, 720 h
Plasmodium berghei [6] = assay: Antimalarial activity against Plasmodium berghei ANKA infected in NMRI mice (Mus musculus) assessed as cure rate at 100 mg/kg, perorally administered as single dose measured on […]; assay type: functional; settings: route oral; outline: as §2
Plasmodium berghei [7] = assay: Antimalarial activity against Plasmodium berghei ANKA infected in NMRI mice (Mus musculus) assessed as mean survival time at 3 times 30 mg/kg, perorally; assay type: functional; settings: route oral
Outline: (§3)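 Infection: 5 female NMRI mice (20–22 g) per group, inoculated intravenously with 0.2 ml of donor blood at 1 × 10^8 parasitized erythrocytes/ml. Oral administration in 0.5% carboxymethyl cellulose. Survival time recorded up to 30 days after infection and averaged per group.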

Plasmodium berghei [8] = assay: Antimalarial activity against Plasmodium berghei ANKA infected in perorally dosed NMRI mice (Mus musculus) assessed as reduction in parasitemia administered as single dose measured on day 3 postinfection; assay type: functional; settings: for ED50 / ED90: po, 72 h
Plasmodium berghei [9] = assay: Antimalarial activity against Plasmodium berghei ANKA infected in NMRI mice (Mus musculus) assessed as survival rate at 100 mg/kg, perorally administered as single dose; assay type: functional; settings: route oral; outline: as §3
[10] = Binding affinity to wild type Plasmodium falciparum DHFR by competitive binding assay
[11] = Binding affinity to recombinant Plasmodium falciparum V1/S DHFR S108N, N51I, C59R, I164L mutant by competitive binding assay; parameters: species or system V1S
Plasmodium falciparum [12] = assay: Antimalarial activity against pyrimethamine-resistant Plasmodium falciparum clinical isolate harboring S108N, N51I mutation in DHFR assessed as decrease in parasitaemia; assay type: functional, organism-based
Outline: (§4)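 P. falciparum grown in RPMI 1640 with 10% (v/v) human serum, 25 mM bicarbonate, 2 mM glutamine, 25 mM HEPES, 5 nM para-aminobenzoic acid and 23 nM folic acid. Parasites exposed to a concentration series. Read-out is [3H]hypoxanthine incorporation into nucleic acid. IC50 taken from non-linear regression of the dose–response curve.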

Plasmodium falciparum [13] = assay: Antimalarial activity against pyrimethamine-resistant Plasmodium falciparum clinical isolate harboring S108N, N51I, C59R mutation in DHFR assessed as decrease in parasitaemia; assay type: functional, organism-based; outline: as §4
Plasmodium falciparum [14] = assay: Antimalarial activity against pyrimethamine-resistant Plasmodium falciparum clinical isolate harboring S108N, C59R mutation in DHFR assessed as decrease in parasitaemia; assay type: functional, organism-based; outline: as §4
Plasmodium falciparum [15] = assay: Antimalarial activity against pyrimethamine-resistant Plasmodium falciparum V1/S harboring S108N, N51I, C59R, I164L mutation in DHFR assessed as decrease in parasitaemia; assay type: functional, organism-based; settings: V1S
Dihydrofolate reductase = biological target: T1, Dihydrofolate reductase (Homo sapiens, UniProt P00374); assay: Binding affinity to human recombinant DHFR expressed in Escherichia coli BL21(DE3) by competitive binding assay
T1 sequence (P00374 whole entry): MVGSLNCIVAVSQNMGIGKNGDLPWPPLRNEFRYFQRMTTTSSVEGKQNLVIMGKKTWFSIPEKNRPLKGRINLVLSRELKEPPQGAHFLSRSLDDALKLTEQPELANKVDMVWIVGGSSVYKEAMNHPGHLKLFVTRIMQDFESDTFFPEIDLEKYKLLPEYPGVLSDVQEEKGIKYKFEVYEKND

[16] = Selectivity ratio of Ki for human recombinant DHFR to Ki for wild type Plasmodium falciparum DHFR
Plasmodium falciparum [17] = assay: Selectivity ratio of Ki for recombinant Plasmodium falciparum V1/S DHFR S108N, N51I, C59R, I164L mutant to Ki for wild type Plasmodium falciparum DHFR

Structure (SMILES) | Activity (Plasmodium berghei [1]) [%] | Activity (Mus musculus [2]) [%] | Activity (Plasmodium berghei [3]) [%] | Activity (Plasmodium berghei [4]) [%] | Activity (Mus musculus [5]) [%] | Activity (Plasmodium berghei [6]) [%] | Survival (Plasmodium berghei [7]) [days] | ED50 (Plasmodium berghei [8]) [mg/kg] | ED90 (Plasmodium berghei [8]) [mg/kg] | Survival (Plasmodium berghei [9]) [days] | Ki [10] [nM] | Ki [11] [nM] | also measured
CCN(CC)CCCC(C)Nc1ccnc2cc(Cl)ccc12 (stereo unspecified) [CHLOROQUINE] | 89 | 0 | 98.8 | 0 | 0 | 0 | 22.1 | 1.9 | 4.2 | 25.5 | – | – | inhibition (Plasmodium berghei [8]): Dose dependent effect
CC1(C)N=C(N)N=C(N)N1c1ccc(Cl)cc1 [CYCLOGUANIL] | – | – | – | – | – | – | – | – | – | – | 1.51 | 454 | –
CCc1nc(N)nc(N)c1-c1ccc(Cl)cc1 [PYRIMETHAMINE] | – | – | – | – | – | – | – | – | – | – | 0.59 | 385 | IC50 (Plasmodium falciparum [12]): 371 nM; IC50 (Plasmodium falciparum [13]): 778 nM; IC50 (Plasmodium falciparum [14]): 371 nM; IC50 (Plasmodium falciparum [15]): 3690 nM
C[C@H]1[C@H](OC(=O)CCC(=O)O)O[C@@H]2O[C@@]3(C)CC[C@H]4[C@H](C)CC[C@@H]1[C@@]24OO3 [ARTESUNATE] | 98 | 0 | 98.7 | 0 | 0 | 0 | 12.2 | 5.9 | 20.5 | 7 | – | – | –
CC1(C)N=C(N)N=C(N)N1OCCCOc1cc(Cl)c(Cl)cc1Cl | – | – | – | – | – | – | – | – | – | – | 0.5 | 1.9 | Ki (Dihydrofolate reductase): 7.7 nM; Ratio Ki [16]: 15; Ratio Ki (Plasmodium falciparum [17]): 1.8
OC(c1cc(C(F)(F)F)nc2c(C(F)(F)F)cccc12)C1CCCCN1 (stereo unspecified) [MEFLOQUINE] | 99.6 | 0 | 99.8 | 0 | 0 | 0 | 14.3 | – | – | – | – | – | –
